According to ChEMBL document CHEMBL3232916, “1-(4-Methoxyphenyl)-5-(3,4,5-trimethoxyphenyl)-1H-1,2,4-triazole-3-carboxamides: synthesis, molecular modeling, evaluation of their anti-inflammatory activity and ulcerogenicity” (Eur J Med Chem, 2014):

Experiments:
[1] = system: Rattus norvegicus; experiment: Antiinflammatory activity in albino rat assessed as inhibition of carrageenan-induced paw edema at 0.28 mmol/kg, po administered 30 mins before carrageenan challenge measured after 1 hr relative to control; assay type: functional
Procedure, shortened: (§1)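 Male albino rats, n = 4 per group. Dosed orally as a suspension in 0.5% w/v CMC in water; controls received CMC alone. 0.1 mL of freshly prepared 1% carrageenan in saline was injected subplantar into the right hind paw 30 min after dosing, with saline in the left paw. Right paw thickness was read by Vernier caliper before and at 1–5 h. Result is % decrease in edema vs control, mean ± S.E.M.; one-way ANOVA.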

[2] = system: Rattus norvegicus; experiment: Antiinflammatory activity in albino rat assessed as inhibition of carrageenan-induced paw edema at 0.28 mmol/kg, po administered 30 mins before carrageenan challenge measured after 2 hrs relative to control; assay type: functional; procedure, shortened: as §1
[3] = system: Rattus norvegicus; experiment: Antiinflammatory activity in albino rat assessed as inhibition of carrageenan-induced paw edema at 0.28 mmol/kg, po administered 30 mins before carrageenan challenge measured after 3 hrs relative to control; assay type: functional; procedure, shortened: as §1
[4] = system: Rattus norvegicus; experiment: Antiinflammatory activity in albino rat assessed as inhibition of carrageenan-induced paw edema at 0.28 mmol/kg, po administered 30 mins before carrageenan challenge measured after 4 hrs relative to control; assay type: functional; procedure, shortened: as §1
[5] = system: Rattus norvegicus; experiment: Antiinflammatory activity in albino rat assessed as inhibition of carrageenan-induced paw edema at 0.28 mmol/kg, po administered 30 mins before carrageenan challenge measured after 5 hrs relative to control; assay type: functional; procedure, shortened: as §1
[6] = system: Rattus norvegicus; experiment: Ulcerogenic effect in albino rat assessed as ulcer index at 0.28 mmol/kg, po; assay type: toxicity, organism-based; settings: in vivo
Procedure, shortened: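 Rat gastric ulcers were graded by area: level I <1 mm², level II 1–3 mm², level III >3 mm². Ulcer index = 1×(level I count) + 2×(level II) + 3×(level III). Reported as mean ± S.E.M., n = 4.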

[7] = system: Rattus norvegicus; experiment: Antiinflammatory activity in albino rat assessed as inhibition of carrageenan-induced paw edema at 0.28 mmol/kg, po administered 30 mins before carrageenan challenge measured after 3 hrs relative to indomethacin; assay type: functional; settings: read-out: INH
Procedure, shortened: (§2)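 Calculated from the 3 h % edema inhibition in carrageenan paw edema (male albino rats, oral dosing in 0.5% CMC 30 min before 1% carrageenan subplantar injection). Expressed as % of the inhibition given by the reference drug in the same assay.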

[8] = system: Rattus norvegicus; experiment: Antiinflammatory activity in albino rat assessed as inhibition of carrageenan-induced paw edema at 0.28 mmol/kg, po administered 30 mins before carrageenan challenge measured after 3 hrs relative to celecoxib; assay type: functional; settings: read-out: INH; procedure, shortened: as §2
[9] = molecular target: T1, Prostaglandin G/H synthase 1 (Ovis aries, UniProt P05979); experiment: Inhibition of ovine COX1 assessed as prostaglandin F2alpha level
T1 sequence (P05979 whole entry): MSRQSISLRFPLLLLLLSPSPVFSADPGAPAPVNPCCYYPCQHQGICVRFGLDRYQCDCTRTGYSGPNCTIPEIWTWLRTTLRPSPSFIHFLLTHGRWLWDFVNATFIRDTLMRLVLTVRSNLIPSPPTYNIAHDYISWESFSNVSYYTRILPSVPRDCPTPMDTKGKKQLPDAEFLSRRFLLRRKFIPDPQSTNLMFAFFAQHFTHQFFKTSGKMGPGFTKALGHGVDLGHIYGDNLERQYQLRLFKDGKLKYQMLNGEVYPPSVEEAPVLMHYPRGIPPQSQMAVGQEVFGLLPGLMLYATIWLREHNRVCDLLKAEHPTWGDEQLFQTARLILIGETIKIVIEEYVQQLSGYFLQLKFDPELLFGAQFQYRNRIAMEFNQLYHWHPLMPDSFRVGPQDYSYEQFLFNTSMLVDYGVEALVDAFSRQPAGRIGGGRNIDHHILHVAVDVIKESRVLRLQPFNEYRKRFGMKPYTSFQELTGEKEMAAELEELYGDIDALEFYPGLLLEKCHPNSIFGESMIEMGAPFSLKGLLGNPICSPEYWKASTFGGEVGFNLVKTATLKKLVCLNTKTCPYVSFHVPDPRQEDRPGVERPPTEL

[10] = molecular target: T2, Prostaglandin G/H synthase 2 (Homo sapiens, UniProt P35354); experiment: Inhibition of human recombinant COX2 assessed as prostaglandin F2alpha level
T2 sequence (P35354 whole entry): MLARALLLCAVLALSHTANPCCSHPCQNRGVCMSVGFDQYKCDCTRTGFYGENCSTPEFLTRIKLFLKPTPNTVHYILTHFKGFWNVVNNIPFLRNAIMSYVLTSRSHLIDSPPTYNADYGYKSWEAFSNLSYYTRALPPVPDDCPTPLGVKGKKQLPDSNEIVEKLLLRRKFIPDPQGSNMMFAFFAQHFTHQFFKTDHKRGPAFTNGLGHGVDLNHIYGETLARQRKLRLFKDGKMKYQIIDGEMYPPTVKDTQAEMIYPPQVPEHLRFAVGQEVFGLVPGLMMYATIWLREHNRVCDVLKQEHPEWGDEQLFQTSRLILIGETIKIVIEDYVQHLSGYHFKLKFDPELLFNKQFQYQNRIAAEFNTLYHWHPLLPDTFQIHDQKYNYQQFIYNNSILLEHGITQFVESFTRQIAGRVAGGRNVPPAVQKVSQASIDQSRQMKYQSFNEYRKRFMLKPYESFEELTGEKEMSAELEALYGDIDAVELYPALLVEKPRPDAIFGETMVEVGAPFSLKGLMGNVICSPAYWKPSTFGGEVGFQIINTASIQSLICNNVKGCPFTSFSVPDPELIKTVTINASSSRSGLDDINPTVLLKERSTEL

[11] = Selectivity ratio IC50 for ovine COX1 to IC50 for human recombinant COX2

SMILES | inhibition in vivo at 280 µmol/kg [1] [%] | inhibition in vivo at 280 µmol/kg [2] [%] | inhibition in vivo at 280 µmol/kg [3] [%] | inhibition in vivo at 280 µmol/kg [4] [%] | inhibition in vivo at 280 µmol/kg [5] [%] | UI [6] | paw edema inhibition relative to indomethacin at 280 µmol/kg [7] [%] | paw edema inhibition relative to celecoxib at 280 µmol/kg [8] [%] | IC50 [9] [µM] | IC50 [10] [µM] | Ratio IC50 [11]
CNC(=O)c1nc(-c2cc(OC)c(OC)c(OC)c2)n(-c2ccc(OC)cc2)n1 | 56 | 74 | 74 | 65 | 50 | 7.5 | 95 | 109 | 45.9 | 68.2 | 0.67
COc1ccc(-n2nc(C(=O)Nc3ccc(Br)cc3)nc2-c2cc(OC)c(OC)c(OC)c2)cc1 | 40 | 50 | 66 | 59 | 57 | 1.8 | 85 | 97 | > 100 | > 100 | –
CCNC(=O)c1nc(-c2cc(OC)c(OC)c(OC)c2)n(-c2ccc(OC)cc2)n1 | 60 | 68 | 69 | 58 | 52 | 9 | 88 | 101 | – | – | –
COc1ccc(-n2nc(C(=O)Nc3ccc(Cl)cc3)nc2-c2cc(OC)c(OC)c(OC)c2)cc1 | 55 | 70 | 78 | 75 | 70 | 5 | 100 | 115 | > 100 | > 100 | –
COc1ccc(-n2nc(C(N)=O)nc2-c2cc(OC)c(OC)c(OC)c2)cc1 | 40 | 59 | 72 | 71 | 64 | 9 | 92 | 106 | – | – | –
COc1ccc(-n2nc(C(=O)Nc3ccc(O)cc3)nc2-c2cc(OC)c(OC)c(OC)c2)cc1 | 36 | 35 | 50 | 37 | 27 | 1 | 64 | 74 | – | – | –
COc1ccc(NC(=O)c2nc(-c3cc(OC)c(OC)c(OC)c3)n(-c3ccc(OC)cc3)n2)cc1 | 39 | 45 | 67 | 63 | 51 | 4.5 | 86 | 99 | – | – | –
COc1ccc(-n2nc(C(=O)Nc3cccc(C(F)(F)F)c3)nc2-c2cc(OC)c(OC)c(OC)c2)cc1 | 48 | 55 | 65 | 56 | 50 | 5 | 83 | 96 | – | – | –
COc1ccc(-n2nc(C(=O)Nc3ccc(C(=O)O)cc3)nc2-c2cc(OC)c(OC)c(OC)c2)cc1 | 50 | 57 | 74 | 69 | 60 | 12 | 95 | 109 | – | – | –
Cc1ccc(-c2cc(C(F)(F)F)nn2-c2ccc(S(N)(=O)=O)cc2)cc1 [CELECOXIB] | 42 | 48 | 68 | 57 | 51 | 0.5 | – | – | – | – | –
COc1ccc(-n2nc(C(=O)NN)nc2-c2cc(OC)c(OC)c(OC)c2)cc1 | 36 | 47 | 57 | 54 | 56 | 2 | 73 | 84 | 39.8 | 46.3 | 0.86
COc1ccc(-n2nc(C(=O)Nc3ccc(C)cc3)nc2-c2cc(OC)c(OC)c(OC)c2)cc1 | 38 | 60 | 60 | 58 | 42 | 5.5 | 77 | 88 | – | – | –
COc1ccc(-n2nc(C(=O)Nc3ccc(OC)c(OC)c3)nc2-c2cc(OC)c(OC)c(OC)c2)cc1 | 57 | 68 | 78 | 70 | 61 | 7 | 100 | 115 | > 100 | > 100 | –
COc1ccc(-n2nc(C(=O)Nc3ccccc3OC)nc2-c2cc(OC)c(OC)c(OC)c2)cc1 | 52 | 57 | 30 | 24 | 10 | 5 | 38 | 44 | – | – | –
COc1ccc(-n2nc(C(=O)Nc3ccccc3)nc2-c2cc(OC)c(OC)c(OC)c2)cc1 | 45 | 51 | 54 | 50 | 46 | 4 | 69 | 79 | – | – | –
